Source: ChEMBL document CHEMBL1157853, “Synthesis, pharmacological activity and comparative QSAR modeling of 1,5-N,N'-substituted-2-(substituted naphthalenesulphonyl) glutamamides as possible anticancer agents” (2010)

What was measured:
[1] = Antitumor activity against ip dosed mouse EAC implanted in Swiss albino mouse assessed as inhibition of ascitic fluid administered daily for 7 days measured on 9th day relative to control; type: functional, Ehrlich
How it was run: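 Female Swiss albino mice (18-20 g, 6 per group) implanted ip with 2×10^6 EAC cells/0.2 mL. Compound in phosphate buffer pH 7.2 (PBS + 2% Tween 80 when needed) given ip daily from day 2, seven doses; controls received vehicle. Day 9, after a 6 h fast, mice weighed before and after ascitic fluid removal; the difference is tumor weight. %TWI derived from mean test vs control weight.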

[2] = Antitumor activity against ip dosed mouse EAC implanted in Swiss albino mouse assessed as inhibition of ascitic cell administered daily for 7 days measured on 9th day relative to control; type: functional, Ehrlich
How it was run: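 Female Swiss albino mice (18-20 g, 6 per group, test vs vehicle control) given 2×10^6 EAC cells/0.2 mL ip. From day 2, compound in phosphate buffer pH 7.2 (2% Tween 80 in PBS if needed) given ip every 24 h for seven doses. Day 9, after a 6 h fast, ascitic fluid withdrawn and live cells counted by trypan blue and haemocytometer. %TCI derived from mean cells/ml in test vs control.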

SMILES | inhibition (INH) [1] | inhibition (INH) [2]
CNC(=O)CCC(NS(=O)(=O)c1cccc2ccccc12)C(=O)NC (configuration not stated) | 27.42% | 69.32%
CCCCNC(=O)CCC(NS(=O)(=O)c1ccc(Cl)c2ccccc12)C(=O)NCCCC (configuration not stated) | 20.71% | 33.1%
CCCCCCNC(=O)CCC(NS(=O)(=O)c1ccc(Cl)c2ccccc12)C(=O)NCCCCCC (configuration not stated) | 15.95% | 50.51%
CCCNC(=O)CCC(NS(=O)(=O)c1ccc(Br)c2ccccc12)C(=O)NCCC (configuration not stated) | 2.96% | 14.86%
CCNC(=O)CCC(NS(=O)(=O)c1ccc(Br)c2ccccc12)C(=O)NCC (configuration not stated) | 24.34% | 16.22%
NC(=O)CCC(NS(=O)(=O)c1ccc(Cl)c2ccccc12)C(N)=O (configuration not stated) | 55.21% | 48.52%
CCCCNC(=O)CCC(NS(=O)(=O)c1cccc2ccccc12)C(=O)NCCCC (configuration not stated) | 14.34% | 16.17%
[N-]=[N+]=CC(=O)OC[C@H](N)C(=O)O [AZASERINE] | 100% | 100%
O=C(CCC(NS(=O)(=O)c1ccc(Cl)c2ccccc12)C(=O)NCc1ccccc1)NCc1ccccc1 (configuration not stated) | 22.69% | 22.94%
CCCCCCNC(=O)CCC(NS(=O)(=O)c1c(OC)ccc2ccccc12)C(=O)NCCCCCC (configuration not stated) | 5.19% | 14.79%
CNC(=O)CCC(NS(=O)(=O)c1ccc(Cl)c2ccccc12)C(=O)NC (configuration not stated) | 20.57% | 46.52%
CCNC(=O)CCC(NS(=O)(=O)c1ccc(Cl)c2ccccc12)C(=O)NCC (configuration not stated) | 24.1% | 48.67%
CC(C)CNC(=O)CCC(NS(=O)(=O)c1cccc2ccccc12)C(=O)NCC(C)C (configuration not stated) | 11.93% | 61.96%
CCCNC(=O)CCC(NS(=O)(=O)c1cccc2ccccc12)C(=O)NCCC (configuration not stated) | 16.15% | 14.21%
NC(=O)CCC(NS(=O)(=O)c1ccc(Br)c2ccccc12)C(N)=O (configuration not stated) | 36.46% | 58.25%
COc1ccc2ccccc2c1S(=O)(=O)NC(CCC(=O)NC1CCCCC1)C(=O)NC1CCCCC1 (configuration not stated) | 13.52% | 4.34%

SMILES | inhibition (INH) [1] | inhibition (INH) [2]
NC(=O)CCC(NS(=O)(=O)c1cccc2ccccc12)C(N)=O (configuration not stated) | 32.19% | 38.34%
CO[C@@]12[C@H](COC(N)=O)C3=C(C(=O)C(C)=C(N)C3=O)N1C[C@@H]1N[C@@H]12 [MITOMYCIN] | 100% | 100%
CC(C)CNC(=O)CCC(NS(=O)(=O)c1ccc(Cl)c2ccccc12)C(=O)NCC(C)C (configuration not stated) | 15.2% | 41.28%
[N-]=[N+]=CC(=O)CC[C@H](N)C(=O)O [6-DIAZO-5-OXO-L-NORLEUCINE] | 100% | 100%
CCCCCNC(=O)CCC(NS(=O)(=O)c1ccc(Br)c2ccccc12)C(=O)NCCCCC (configuration not stated) | 22.81% | 10.42%
CNC(=O)CCC(NS(=O)(=O)c1ccc(Br)c2ccccc12)C(=O)NC (configuration not stated) | 20.58% | 10.62%
COc1ccc2ccccc2c1S(=O)(=O)NC(CCC(=O)NCc1ccccc1)C(=O)NCc1ccccc1 (configuration not stated) | 7.57% | 18.78%
O=C(CCC(NS(=O)(=O)c1ccc(Br)c2ccccc12)C(=O)NCc1ccccc1)NCc1ccccc1 (configuration not stated) | 8.99% | 23.5%
O=C(CCC(NS(=O)(=O)c1cccc2ccccc12)C(=O)NC1CCCCC1)NC1CCCCC1 (configuration not stated) | 43.58% | 53.76%
CCCNC(=O)CCC(NS(=O)(=O)c1ccc(Cl)c2ccccc12)C(=O)NCCC (configuration not stated) | 18.73% | 39.33%
CC(C)NC(=O)CCC(NS(=O)(=O)c1cccc2ccccc12)C(=O)NC(C)C (configuration not stated) | 17.74% | 43.96%
O=C(CCC(NS(=O)(=O)c1cccc2ccccc12)C(=O)NCc1ccccc1)NCc1ccccc1 (configuration not stated) | 17.04% | 34.46%
CCCCCNC(=O)CCC(NS(=O)(=O)c1cccc2ccccc12)C(=O)NCCCCC (configuration not stated) | 56.62% | 17.64%
CC(C)NC(=O)CCC(NS(=O)(=O)c1ccc(Cl)c2ccccc12)C(=O)NC(C)C (configuration not stated) | 24.68% | 75.17%
CCNC(=O)CCC(NS(=O)(=O)c1cccc2ccccc12)C(=O)NCC (configuration not stated) | 24.61% | 27.92%
